Results on two molecules are retold here after paper PMC8662605 (Molecular Biology and Evolution, 2021).

One experiment has as its target T1, human Tas2R16 (Homo sapiens, UniProt Q9NYV7).
T1 sequence (Q9NYV7 1-291): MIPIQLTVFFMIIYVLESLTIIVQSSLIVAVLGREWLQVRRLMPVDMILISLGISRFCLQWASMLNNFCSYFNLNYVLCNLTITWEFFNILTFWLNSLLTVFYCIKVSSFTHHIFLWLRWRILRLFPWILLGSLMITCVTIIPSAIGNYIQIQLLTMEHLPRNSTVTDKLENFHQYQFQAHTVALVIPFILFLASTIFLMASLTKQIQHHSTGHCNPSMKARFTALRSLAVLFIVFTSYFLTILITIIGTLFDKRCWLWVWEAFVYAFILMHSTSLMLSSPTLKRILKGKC
The experiment is classed as cell-based.

Experiment [1] has as its system 172K mutant of the white-faced saki Tas2R16. Put plainly: functional heterologous cell expression assay, calcium mobilization, mutagenesis. The experiment is classed as cell-based, white-faced saki (Pithecia pithecia). The note with it: for EC50: 172K mutant of white-faced saki Tas2R16. The method in brief:
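Saki Tas2R16 (wild-type, or the reverse 172K mutant made by site-directed mutagenesis) was expressed from HSV-tagged pcDNA5/FRT vectors, transiently transfected into HEK293 cells stably expressing chimeric Gα16-gust44. Calcium mobilisation on bitter stimulation was recorded on a fluorescence plate reader. EC50 came from nonlinear sigmoidal dose–response fits with variable slope. Cell-surface receptor expression was measured by imaging cytometry.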

Experiment [2] concerns white-faced saki Tas2R16 (wild-type, 172N). Type of experiment: cell-based, white-faced saki (Pithecia pithecia).
Setting [3] is: 172K saki mutant versus wild-type (172N).

Take `OCc1ccccc1O[C@@H]1O[C@H](CO)[C@@H](O)[C@H](O)[C@H]1O` [salicin]: the EC50 at human Tas2R16 was 490 ± 80 µM; in experiment [1], 1120 ± 190 µM; in experiment [2], 510 ± 30 µM. For the same molecule, in experiment [1] (setting [3]), the “sensitivity compared with the wild-type” value was “about 50%”.
In the case of `O=Cc1ccccc1O[C@@H]1O[C@H](CO)[C@@H](O)[C@H](O)[C@H]1O` [helicin], the EC50 was 890 ± 110 µM in experiment [1] and 500 ± 40 µM in experiment [2]. For the same molecule, in experiment [1] (setting [3]), the “fold increased EC50 value compared with the wild-type” value is recorded as roughly 2 fold. In addition, the “sensitivity compared with the wild-type” value in experiment [1] (setting [3]) was “about 50%”.
